In ChEMBL document CHEMBL5058577, “EUbOPEN Chemogenomics Library 2 (Multiplex)” (2022):

System: U2OS
Test: Multiplex assay against U2OS
Type: toxicity, cell-based
Settings: human
Procedure, shortened: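 Phenotypes for tubulin, mitochondrial mass and membrane permeability are expressed as per cents of healthy-nucleus cells. Cells were stained live at seeding with Hoechst33342, BioTracker Green Microtubule Cytoskeleton Dye, MitoTracker Red and Annexin V Alexa Fluor 680, then imaged after compound addition on a CQ1 microscope at 37°C and 5% CO2. Machine-learning gating in CellPathfinder separated Hoechst high-intensity objects from normal cells, divided normal cells by nuclear state (healthy, pyknosed, fragmented) and divided pyknosed cells into mitotic or apoptotic.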

[1] = 12 h, 1 µM, compound concentration 1 uM, replicate 1
[2] = 12 h, 1 µM, compound concentration 1 uM, replicate 2
[3] = 12 h, 10 µM, compound concentration 10 uM, replicate 1
[4] = 12 h, 10 µM, compound concentration 10 uM, replicate 2
[5] = 24 h, 1 µM, compound concentration 1 uM, replicate 1
[6] = 24 h, 1 µM, compound concentration 1 uM, replicate 2
[7] = 24 h, 10 µM, compound concentration 10 uM, replicate 1
[8] = 24 h, 10 µM, compound concentration 10 uM, replicate 2
[9] = 48 h, 1 µM, compound concentration 1 uM, replicate 1
[10] = 48 h, 1 µM, compound concentration 1 uM, replicate 2
[11] = 48 h, 10 µM, compound concentration 10 uM, replicate 1
[12] = 48 h, 10 µM, compound concentration 10 uM, replicate 2

Cc1cc(O)c(-c2ccc([C@@H](C)CN(C)C)cc2)c2c1[nH]c(=O)c1sccc12
Population Apoptotic (%) [1]: 80% | Population Fragmented Nuclei (%) [1]: 38% | Population Healthy Nuclei (%) [1]: 48% | Population Hoechst High Intensity Objects (%) [1]: 4% | Population Membrane Permeable-Phenotype (%) [1]: 21% | Population Mitochondria Different-Phenotype (%) [1]: 17% | Population Mitotic Cells (%) [1]: 19% | Population Normal (%) [1]: 95% | Population Pyknosed Nuclei (%) [1]: 12% | Population Tubulin-Different-Phenotype (%) [1]: 12% | Total Cell Count [1]: 252 | Population Apoptotic (%) [2]: 70% | Population Fragmented Nuclei (%) [2]: 25% | Population Healthy Nuclei (%) [2]: 63% | Population Hoechst High Intensity Objects (%) [2]: 2% | Population Membrane Permeable-Phenotype (%) [2]: 9% | Population Mitochondria Different-Phenotype (%) [2]: 14% | Population Mitotic Cells (%) [2]: 30% | Population Normal (%) [2]: 97% | Population Pyknosed Nuclei (%) [2]: 11% | Population Tubulin-Different-Phenotype (%) [2]: 14% | Total Cell Count [2]: 89 | Population Apoptotic (%) [3]: 64% | Population Fragmented Nuclei (%) [3]: 28% | Population Healthy Nuclei (%) [3]: 50% | Population Hoechst High Intensity Objects (%) [3]: 4% | Population Membrane Permeable-Phenotype (%) [3]: 54% | Population Mitochondria Different-Phenotype (%) [3]: 62% | Population Mitotic Cells (%) [3]: 35% | Population Normal (%) [3]: 95% | Population Pyknosed Nuclei (%) [3]: 21% | Population Tubulin-Different-Phenotype (%) [3]: 72% | Total Cell Count [3]: 222 | Population Apoptotic (%) [4]: 69% | Population Fragmented Nuclei (%) [4]: 20% | Population Healthy Nuclei (%) [4]: 56% | Population Hoechst High Intensity Objects (%) [4]: 8% | Population Membrane Permeable-Phenotype (%) [4]: 22% | Population Mitochondria Different-Phenotype (%) [4]: 61% | Population Mitotic Cells (%) [4]: 30% | Population Normal (%) [4]: 91% | Population Pyknosed Nuclei (%) [4]: 22% | Population Tubulin-Different-Phenotype (%) [4]: 45% | Total Cell Count [4]: 110 | Population Apoptotic (%) [5]: 92% | Population Fragmented Nuclei (%) [5]: 43% | Population Healthy Nuclei (%) [5]: 34% | Population Hoechst High Intensity Objects (%) [5]: 8% | Population Membrane Permeable-Phenotype (%) [5]: 20% | Population Mitochondria Different-Phenotype (%) [5]: 25% | Population Mitotic Cells (%) [5]: 7% | Population Normal (%) [5]: 91% | Population Pyknosed Nuclei (%) [5]: 21% | Population Tubulin-Different-Phenotype (%) [5]: 19% | Total Cell Count [5]: 256 | Population Apoptotic (%) [6]: 100% | Population Fragmented Nuclei (%) [6]: 41% | Population Healthy Nuclei (%) [6]: 41% | Population Hoechst High Intensity Objects (%) [6]: 6% | Population Membrane Permeable-Phenotype (%) [6]: 15% | Population Mitochondria Different-Phenotype (%) [6]: 21% | Population Mitotic Cells (%) [6]: 0% | Population Normal (%) [6]: 93% | Population Pyknosed Nuclei (%) [6]: 17% | Population Tubulin-Different-Phenotype (%) [6]: 12% | Total Cell Count [6]: 83 | Population Apoptotic (%) [7]: 81% | Population Fragmented Nuclei (%) [7]: 36% | Population Healthy Nuclei (%) [7]: 35% | Population Hoechst High Intensity Objects (%) [7]: 9% | Population Membrane Permeable-Phenotype (%) [7]: 16% | Population Mitochondria Different-Phenotype (%) [7]: 70% | Population Mitotic Cells (%) [7]: 18% | Population Normal (%) [7]: 90% | Population Pyknosed Nuclei (%) [7]: 27% | Population Tubulin-Different-Phenotype (%) [7]: 47% | Total Cell Count [7]: 210 | Population Apoptotic (%) [8]: 82% | Population Fragmented Nuclei (%) [8]: 40% | Population Healthy Nuclei (%) [8]: 31% | Population Hoechst High Intensity Objects (%) [8]: 12% | Population Membrane Permeable-Phenotype (%) [8]: 25% | Population Mitochondria Different-Phenotype (%) [8]: 62% | Population Mitotic Cells (%) [8]: 17% | Population Normal (%) [8]: 87% | Population Pyknosed Nuclei (%) [8]: 28% | Population Tubulin-Different-Phenotype (%) [8]: 34% | Total Cell Count [8]: 118 | Population Apoptotic (%) [9]: 96% | Population Fragmented Nuclei (%) [9]: 53% | Population Healthy Nuclei (%) [9]: 18% | Population Hoechst High Intensity Objects (%) [9]: 17% | Population Membrane Permeable-Phenotype (%) [9]: 23% | Population Mitochondria Different-Phenotype (%) [9]: 25% | Population Mitotic Cells (%) [9]: 3% | Population Normal (%) [9]: 82% | Population Pyknosed Nuclei (%) [9]: 27% | Population Tubulin-Different-Phenotype (%) [9]: 25% | Total Cell Count [9]: 250 | Population Apoptotic (%) [10]: 100% | Population Fragmented Nuclei (%) [10]: 64% | Population Healthy Nuclei (%) [10]: 19% | Population Hoechst High Intensity Objects (%) [10]: 15% | Population Membrane Permeable-Phenotype (%) [10]: 35% | Population Mitochondria Different-Phenotype (%) [10]: 35% | Population Mitotic Cells (%) [10]: 0% | Population Normal (%) [10]: 84% | Population Pyknosed Nuclei (%) [10]: 15% | Total Cell Count [10]: 120 | Population Apoptotic (%) [11]: 96% | Population Fragmented Nuclei (%) [11]: 50% | Population Healthy Nuclei (%) [11]: 17% | Population Hoechst High Intensity Objects (%) [11]: 20% | Population Membrane Permeable-Phenotype (%) [11]: 25% | Population Mitochondria Different-Phenotype (%) [11]: 45% | Population Mitotic Cells (%) [11]: 3% | Population Normal (%) [11]: 79% | Population Pyknosed Nuclei (%) [11]: 31% | Population Tubulin-Different-Phenotype (%) [11]: 32% | Total Cell Count [11]: 220 | Population Apoptotic (%) [12]: 100% | Population Fragmented Nuclei (%) [12]: 54% | Population Healthy Nuclei (%) [12]: 13% | Population Hoechst High Intensity Objects (%) [12]: 15% | Population Membrane Permeable-Phenotype (%) [12]: 64% | Population Mitochondria Different-Phenotype (%) [12]: 50% | Population Mitotic Cells (%) [12]: 0% | Population Normal (%) [12]: 84% | Population Tubulin-Different-Phenotype (%) [12]: 64% | Total Cell Count [12]: 120
